Assay results published in ChEMBL document CHEMBL3751681, “Natural product-based synthesis of novel anti-infective isothiocyanate- and isoselenocyanate-functionalized amphilectane diterpenes” (Bioorg Med Chem Lett, 2016).
In brackets after ≈: the same amount, converted by molar mass.

Tests used:
[1] = system: Plasmodium falciparum; assay: Antiplasmodial activity against chloroquine-resistant Plasmodium falciparum Dd2 infected in human RBCs after 72 hrs by SYBR Green based parasite proliferation assay; assay type: functional, organism-based; conditions: Dd2, 72 h
Summary of the method: (§1)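 P. falciparum (3D7 or Dd2) grown in human O+ erythrocytes in RPMI 1640 with gentamicin, hypoxanthine, HEPES, bicarbonate, glucose, Albumax and 5% human serum. Gassed with 3% CO2, 1% O2, 96% N2 and held at 37°C. Parasites exposed to serial compound dilutions for 72 h. Parasite DNA increase read by SYBR Green fluorescence (ex 495, em 525 nm).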

[2] = system: Plasmodium falciparum; assay: Antiplasmodial activity against chloroquine-sensitive Plasmodium falciparum 3D7 infected in human RBCs after 72 hrs by SYBR Green based parasite proliferation assay; assay type: functional, organism-based; conditions: 3D7, 72 h; summary of the method: as §1
[3] = system: Mycobacterium tuberculosis; assay: Antimycobacterial activity against Mycobacterium tuberculosis H37Rv ATCC 27294 by microplate alamar blue assay; assay type: functional
Summary of the method: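 Mtb H37Rv tested in the microplate Alamar blue assay; rifampicin served as positive control.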

[4] = system: Vero; assay: Cytotoxicity against African green monkey Vero cells by MTS assay; assay type: cell-based; conditions: Chlorocebus sabaeus
[5] = Selectivity index, ratio of IC50 for African green monkey Vero cells to IC50 for chloroquine-resistant Plasmodium falciparum Dd2; assay type: toxicity, cell-based; conditions: read-out: Ratio IC50
[6] = Selectivity index, ratio of IC50 for African green monkey Vero cells to IC50 for chloroquine-sensitive Plasmodium falciparum 3D7; assay type: toxicity, cell-based; conditions: read-out: Ratio IC50
[7] = Selectivity index, ratio of IC50 for African green monkey Vero cells to MIC for Mycobacterium tuberculosis H37Rv ATCC 27294; assay type: toxicity, cell-based; conditions: read-out: Selectivity Index

SMILES	IC50 [1] [µM]	IC50 [2] [µM]	MIC [3] [µM]	IC50 [4] [µM]	selectivity ratio [5]	selectivity ratio [6]	selectivity ratio [7]
C=C1CC[C@@]2(N=C=[Se])[C@H]3[C@H](CC[C@@H]2C)[C@@H](C)C[C@@H](CC(C)(C)N=C=[Se])[C@H]13	0.0066	0.0025	3.9 (≈ 1.88 µg/mL)	48.6	7360	19400	12.4
[C-]#[N+]C(C)(C)C[C@@H]1C[C@H](C)[C@H]2CC[C@H](C)[C@@]3([N+]#[C-])CCC(=C)[C@@H]1[C@H]23 [DIISOCYANOAMPHILECTENE]	0.0031	–	9.8 (≈ 3.18 µg/mL)	–	32200	83100	10.2
C=C1CC[C@@]2(N=C=S)[C@H]3[C@H](CC[C@@H]2C)[C@@H](C)C[C@@H](CC(C)(C)N=C=S)[C@H]13	11.6	11.8	99.1 (≈ 38.5 µg/mL)	> 100	> 9	> 8	> 1
CO[C@H]1/C=C/O[C@@]2(C)Oc3c(C)c(O)c4c(O)c(c(/C=N/N5CCN(C)CC5)c(O)c4c3C2=O)NC(=O)/C(C)=C\C=C\[C@H](C)[C@H](O)[C@@H](C)[C@@H](O)[C@@H](C)[C@H](OC(C)=O)[C@@H]1C [RIFAMPIN]	–	–	0.09 (≈ 0.0741 µg/mL)	> 100	–	–	> 1100
